The source made the active and inactive calls. The calls are words filed in the database; no cut-off is given here.
How the values were obtained:
[1] = target: T1, 2-Hydroxyacid oxidase 1 (Homo sapiens) (UniProt Q9UJM8); assay: (§1) Inhibition of N-terminal His-tagged human recombinant glycolate oxidase expressed in Escherichia coli BL21 (DE3) cells using glycolate as substrate at 20 uM preincubated for 5 mins followed by substrate addition and measured after 1 min in the presence of DCHBS by horseradish peroxidase coupled colorimetric method relative to control; conditions: time 6.0 min
T1 sequence (whole entry): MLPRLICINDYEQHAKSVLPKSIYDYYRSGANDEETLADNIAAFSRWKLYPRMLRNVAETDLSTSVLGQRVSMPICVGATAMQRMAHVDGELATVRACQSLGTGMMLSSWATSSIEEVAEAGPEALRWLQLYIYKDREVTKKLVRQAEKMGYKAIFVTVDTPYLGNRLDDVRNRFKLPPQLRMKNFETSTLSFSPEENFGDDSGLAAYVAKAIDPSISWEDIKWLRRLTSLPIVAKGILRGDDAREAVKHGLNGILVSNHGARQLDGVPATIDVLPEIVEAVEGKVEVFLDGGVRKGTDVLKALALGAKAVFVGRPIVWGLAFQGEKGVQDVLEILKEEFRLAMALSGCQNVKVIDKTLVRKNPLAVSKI

[2] = target: T2, 2-Hydroxyacid oxidase 1 (Mus musculus) (UniProt Q9WU19); assay: as §1, with “mouse” for “human”; conditions: time 6.0 min
T2 sequence (whole entry): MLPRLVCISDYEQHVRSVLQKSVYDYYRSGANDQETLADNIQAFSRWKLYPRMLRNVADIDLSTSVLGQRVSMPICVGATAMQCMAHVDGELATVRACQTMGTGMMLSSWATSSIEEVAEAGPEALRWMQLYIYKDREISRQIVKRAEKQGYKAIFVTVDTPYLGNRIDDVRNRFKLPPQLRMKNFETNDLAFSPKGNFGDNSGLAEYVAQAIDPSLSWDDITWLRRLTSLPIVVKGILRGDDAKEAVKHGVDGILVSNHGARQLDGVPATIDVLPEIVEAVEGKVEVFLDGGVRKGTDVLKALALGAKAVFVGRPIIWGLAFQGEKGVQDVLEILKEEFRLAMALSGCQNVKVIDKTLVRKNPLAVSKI

[3] = target: T3, L-lactate dehydrogenase A chain (Homo sapiens, UniProt P00338); assay: Inhibition of human recombinant LDHA using pyruvate as substrate at 10 uM preincubated for 10 mins followed by substrate addition and measured every 60 sec for 10 mins in the presence of NADH by fluorescence assay relative to control; conditions: time 20.0 min
Outline: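 Recombinant human LDHA or LDHB (0.015 U/mL) with NADH 150 μM and inhibitor 10 μM in 50 mM phosphate pH 7, 10 min rt baseline read; pyruvate 1 mM added, NADH fluorescence (ex 340/em 460 nm) read every 60 s for 10 min; baseline-corrected slope versus 100% activity control; four replicates.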

[4] = target: T4, 2-Hydroxyacid oxidase 1 (Homo sapiens, UniProt Q9UJM8); assay: Inhibition of N-terminal His-tagged human recombinant glycolate oxidase expressed in Escherichia coli BL21 (DE3) cells using glycolate as substrate preincubated for 10 mins followed by substrate addition and measured after 10 mins by Amplex red and horseradish peroxidase based fluorescence assay
T4 sequence (Q9UJM8 whole entry): T1 sequence (whole entry)

[5] = target: T5, 2-Hydroxyacid oxidase 1 (Mus musculus, UniProt Q9WU19); assay: Inhibition of N-terminal His-tagged mouse recombinant glycolate oxidase expressed in Escherichia coli BL21 (DE3) cells using glycolate as substrate preincubated for 10 mins followed by substrate addition and measured after 10 mins by Amplex red and horseradish peroxidase based fluorescence assay
T5 sequence (Q9WU19 whole entry): T2 sequence (whole entry)

[6] = target: T3, L-lactate dehydrogenase A chain; assay: Inhibition of human recombinant LDHA using pyruvate as substrate preincubated for 10 mins followed by substrate addition and measured every 60 sec for 10 mins in the presence of NADH by fluorescence assay
[7] = target: T6, L-lactate dehydrogenase B chain (Homo sapiens, UniProt P07195); assay: Inhibition of human recombinant LDHB using pyruvate as substrate preincubated for 10 mins followed by substrate addition and measured every 60 sec for 10 mins in the presence of NADH by fluorescence assay
T6 sequence (P07195 whole entry): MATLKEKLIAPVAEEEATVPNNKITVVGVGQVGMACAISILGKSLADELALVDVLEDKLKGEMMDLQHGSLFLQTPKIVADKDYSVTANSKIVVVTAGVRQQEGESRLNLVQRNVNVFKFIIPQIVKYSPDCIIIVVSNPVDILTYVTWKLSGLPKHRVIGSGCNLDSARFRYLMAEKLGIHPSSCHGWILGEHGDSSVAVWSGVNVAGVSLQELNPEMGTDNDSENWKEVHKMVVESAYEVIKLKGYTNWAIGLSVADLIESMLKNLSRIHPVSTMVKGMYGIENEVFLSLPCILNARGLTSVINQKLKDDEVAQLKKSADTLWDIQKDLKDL

[8] = system: Hepatocyte; assay: Inhibition of GO/LDHA in hyperoxaluric-primary hepatocyte isolated from Agxt1 knockdown PH1 C57BL/6 mouse assessed as relative oxalate output at 10 uM measured at 24 hrs in the presence of glycolate relative to control; assay type: cell-based
Outline: (§2)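 Agxt1-/- mouse primary hepatocytes cultured with 5 mM glycolate, inhibitor at 10 μM; extracellular oxalate measured by colorimetric kit 24 and 48 h after inhibitor addition; relative oxalate = oxalate with inhibitor over oxalate without inhibitor; negative values mean below detection limit; mean of three/four replicates ± SD.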

[9] = system: Hepatocyte; assay: Inhibition of GO/LDHA in hyperoxaluric-primary hepatocyte isolated from Agxt1 knockdown PH1 C57BL/6 mouse assessed as relative oxalate output at 10 uM measured at 48 hrs in the presence of glycolate relative to control; assay type: cell-based; outline: as §2
[10] = system: Hepatocyte; assay: Inhibition of GO/LDHA in hyperoxaluric-primary hepatocyte isolated from Grhpr-knockdown PH2 C57BL/6 mouse assessed as relative oxalate output at 10 uM measured at 24 hrs in the presence of glycolate relative to control; assay type: cell-based
Outline: (§3)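 Grhpr-/- mouse primary hepatocytes cultured with 10 mM glycolate, inhibitor at 10 μM; extracellular oxalate determined colorimetrically at 24 and 48 h post-treatment, expressed relative to untreated medium (RO); negative RO means below detection limit; three/four replicates, mean ± SD.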

[11] = system: Hepatocyte; assay: Inhibition of GO/LDHA in hyperoxaluric-primary hepatocyte isolated from Grhpr-knockdown PH2 C57BL/6 mouse assessed as relative oxalate output at 10 uM measured at 48 hrs in the presence of glycolate relative to control; assay type: cell-based; outline: as §3
[12] = system: Hepatocyte; assay: Inhibition of GO/LDHA in hyperoxaluric-primary hepatocyte isolated from Hoga1-knockdown PH3 C57BL/6 mouse assessed as relative oxalate output at 10 uM measured at 24 hrs in the presence of hydroxyproline relative to control; assay type: cell-based
Outline: (§4)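 Hoga1-/- mouse primary hepatocytes challenged with 10 mM hydroxyproline, inhibitor 10 μM; extracellular oxalate measured by colorimetric kit 24 and 48 h after dosing, given as ratio to oxalate without inhibitor; negative values are below detection limit; mean of three/four replicates ± SD.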

[13] = system: Hepatocyte; assay: Inhibition of GO/LDHA in hyperoxaluric-primary hepatocyte isolated from Hoga1-knockdown PH3 C57BL/6 mouse assessed as relative oxalate output at 10 uM measured at 48 hrs in the presence of hydroxyproline relative to control; assay type: cell-based; outline: as §4
[14] = system: Hepatocyte; assay: Cytotoxicity against hyperoxaluric-primary hepatocyte isolated from Hoga1-knockdown PH3 C57BL/6 mouse assessed as cell death at 10 uM by MTS assay; assay type: toxicity, cell-based; conditions: hepatocytes, Hoga1-knockdown PH3, 10 µM
Outline: (§5)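 Primary hepatocytes from Agxt1-/- (PH1, 5 mM glycolate), Grhpr-/- (PH2, 10 mM glycolate) or Hoga1-/- (PH3, 10 mM hydroxyproline) mice, incubated with inhibitor at 10 μM; viability followed through the oxalate assay by MTS tetrazolium method.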

[15] = system: Hepatocyte; assay: Cytotoxicity against hyperoxaluric-primary hepatocyte isolated from Grhpr-knockdown PH2 C57BL/6 mouse assessed as cell death at 10 uM by MTS assay; assay type: toxicity, cell-based; conditions: hepatocytes, Grhpr-knockdown PH2 (primary hyperoxaluria type 2); outline: as §5
[16] = system: Hepatocyte; assay: Cytotoxicity against hyperoxaluric-primary hepatocyte isolated from Agxt1-knockdown PH1 C57BL/6 mouse assessed as cell death at 10 uM by MTS assay; assay type: toxicity, cell-based; conditions: hepatocytes, Agxt1-knockdown PH1, 10 µM; outline: as §5
[17] = system: Hepatocyte; assay: Inhibition of GO/LDHA in hyperoxaluric-primary hepatocyte isolated from Agxt1 knockdown PH1 C57BL/6 mouse assessed as reduction in extracellular oxalate concentration at 10 uM measured at 48 hrs in the presence of glycolate relative to control; assay type: cell-based; design: scale not given: the % may be the effect or the level left; outline: as §2
[18] = Inhibition of GO/LDHA in hyperoxaluric-primary hepatocyte isolated from Agxt1 knockdown PH1 C57BL/6 mouse measured at 24 hrs in the presence of 5 mM glycolate; assay type: cell-based
Outline: (§6)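 Agxt1-/- hepatocytes with 5 mM glycolate; eight inhibitor concentrations per replicate; extracellular oxalate measured colorimetrically at 24 or 48 h; EC50 as mean of three/four replicates ± SD.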

[19] = Inhibition of GO/LDHA in hyperoxaluric-primary hepatocyte isolated from Agxt1 knockdown PH1 C57BL/6 mouse measured at 48 hrs in the presence of 5 mM glycolate; assay type: cell-based; outline: as §6
[20] = system: HEK293; assay: Cytotoxicity against HEK293 cells assessed as reduction in cell viability upto 50 uM measured after 48 hrs by MTT assay; assay type: toxicity, cell-based; conditions: human, hek293, 48 h
[21] = target: T4, 2-Hydroxyacid oxidase 1; assay: (§7) Non-competitive mixed inhibition of N-terminal His-tagged human recombinant glycolate oxidase expressed in Escherichia coli BL21 (DE3) cells assessed as inhibition constant using varying concentration of glycolate as substrate measured every 60 sec for 15 mins by Amplex red and horseradish peroxidase based fluorescence assay
[22] = target: T5, 2-Hydroxyacid oxidase 1; assay: as §7, with “mouse” for “human”
[23] = target: T3, L-lactate dehydrogenase A chain; assay: Non-competitive inhibition of human recombinant LDHA assessed as inhibition constant using varying concentration of pyruvate as substrate preincubated for 10 mins followed by substrate addition and measured every 60 sec for 10 mins in the presence of NADH by fluorescence assay
[24] = target: T6, L-lactate dehydrogenase B chain; assay: Non-competitive inhibition of human recombinant LDHB assessed as inhibition constant using varying concentration of pyruvate as substrate preincubated for 10 mins followed by substrate addition and measured every 60 sec for 10 mins in the presence of NADH by fluorescence assay
[25] = target: T2, 2-Hydroxyacid oxidase 1 (Mus musculus); assay: Non-competitive mixed inhibition of N-terminal His-tagged mouse recombinant glycolate oxidase expressed in Escherichia coli BL21 (DE3) cells assessed as decrease in Vmax with increase in apparent Km using glycolate as substrate upto 60 microM
[26] = Inhibition of GO/LDHA in hyperoxaluric-primary hepatocyte isolated from Grhpr-knockdown PH2 C57BL/6 mouse measured at 24 hrs in the presence of 10 mM glycolate; assay type: cell-based
Outline: (§8)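 Grhpr-/- hepatocytes with 10 mM glycolate; eight inhibitor concentrations per replicate; colorimetric extracellular oxalate at 24 or 48 h; EC50 as mean of three/four replicates ± SD.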

[27] = Inhibition of GO/LDHA in hyperoxaluric-primary hepatocyte isolated from Grhpr-knockdown PH2 C57BL/6 mouse measured at 48 hrs in the presence of 10 mM glycolate; assay type: cell-based; outline: as §8

Row | SMILES | inhibition [1] [%] | inhibition [2] [%] | IC50 [5] [µM] | IC50 [6] [µM] | IC50 [7] [µM] | fold change (FC) [8] | fold change (FC) [10] | fold change (FC) [11] | fold change (FC) [12] | fold change (FC) [13] | Activity [14] | Activity [15] | Activity [16] | Activity [20] | further results
1 | O=C(O)c1cc(-c2ccc(CN3CCCCC3)o2)ccc1O | < 50 | < 50 |  |  |  |  |  |  |  |  |  |  |  |  | 
2 | COc1ccc(CNCc2ccc(-c3ccc(O)c(C(=O)O)c3)o2)cc1 | < 50 | < 50 |  |  |  |  |  |  |  |  |  |  |  |  | inhibition [3]: 18%
3 | N.O=C(O)c1cc(-c2ccc(CNc3ccc([N+](=O)[O-])cc3)o2)ccc1O |  |  | 5.4 | 1.5 | 5.9 | 0.04 | 0.6 | 0.88 | 0.18 | 0.1 | Non-Toxic | Non-Toxic | Non-Toxic | Non-Toxic | IC50 [4]: 10.3 µM; fold change (FC) [9]: 0.5; Activity [17]: 50%; EC50 [18]: 0.6 µM; EC50 [19]: 1.6 µM
4 | O=C(O)c1cc(-c2ccc(CNCc3ccc([N+](=O)[O-])cc3)o2)ccc1O | < 50 | < 50 |  | 8 |  |  |  |  |  |  |  |  |  |  | 
5 | COc1cccc2c1C(=O)c1c(O)c3c(c(O)c1C2=O)C[C@@](O)(C(=O)CO)C[C@@H]3O[C@H]1C[C@H](N)[C@H](O)[C@H](C)O1 [DOXORUBICIN] |  |  |  |  |  |  |  |  |  |  |  |  |  | Non-Toxic | 
6 | N.O=C(O)c1cc(-c2ccc(CNCc3ccccc3)o2)ccc1O | < 50 | < 50 |  | 2.5 | 3.3 | 0.18 |  |  |  |  | Non-Toxic | Non-Toxic | Non-Toxic |  | fold change (FC) [9]: 0.63
7 | O=C(O)c1cc(-c2ccc(CNCc3ccc(O)cc3)o2)ccc1O | < 50 | < 50 |  |  |  |  |  |  |  |  |  |  |  |  | inhibition [3]: 18%
8 | CC(C)(C)C(O)/C=C/c1ccc2c(c1)OCO2 (configuration not stated) [STIRIPENTOL] |  |  |  |  |  |  | 0.27 | 0.33 | 0.7 | 0.49 | Non-Toxic | Non-Toxic | Non-Toxic |  | 
9 | CCN(CC)CC.O=C(O)c1cc(-c2ccc(CN(Cc3ccccc3)Cc3ccco3)o2)ccc1O |  |  | 8 | 2.3 | 4.3 | -0.09 | 0.31 | 0.34 | 0.22 | 0.3 | Non-Toxic | Non-Toxic | Non-Toxic |  | IC50 [4]: 16.8 µM; fold change (FC) [9]: 0.42; Activity [17]: 60%; EC50 [18]: 0.5 µM; EC50 [19]: 0.6 µM
10 | O=C(O)c1cc(-c2ccc(CNCc3cccnc3)o2)ccc1O | < 50 | < 50 |  |  |  |  |  |  |  |  |  |  |  |  | 
11 | C#CCN(Cc1ccc(-c2ccc(O)c(C(=O)O)c2)o1)Cc1ccc(-c2ccc(O)c(C(=O)O)c2)o1.N.N |  |  | 0.8 | 1.6 | 2.3 | 0.44 | 0.2 | 0.25 | 0.21 | 0.52 | Non-Toxic | Non-Toxic | Non-Toxic | Non-Toxic | IC50 [4]: 2 µM
12 | O=Cc1ccc(-c2ccc(O)c(C(=O)O)c2)o1 |  |  | 14.4 |  | 29 |  |  |  |  |  | Non-Toxic | Non-Toxic | Non-Toxic | Non-Toxic | Ki [21]: 18.2 µM; Ki [22]: 7.9 µM; Ki [23]: 1.4 µM; Ki [24]: 12.9 µM; inhibition [25]: Active; Activity [17]: 60%; EC50 [18]: 3.5 µM; EC50 [26]: 1.8 µM; EC50 [19]: 8.4 µM; EC50 [27]: 1.9 µM

— ChEMBL document CHEMBL5120856, “New salicylic acid derivatives, double inhibitors of glycolate oxidase and lactate dehydrogenase, as effective agents decreasing oxalate production” (Eur J Med Chem, 2022)
